Assay outcomes: PubChem, Broad Institute
This is one part of a sample in which hits are shown more often than they occur.
KDM4C inh – KDM4C (human) demethylase inhibition | 96,000 tested, 0.15% active | inhibition, % at 12.5 µM | AID 720574 | Q9H3R0 | GST-KDM4C 2-372, H3K9me3 peptide, LANCE TR-FRET;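 active = mean replicate inhibition above about 25%, with at least 55% of replicates also reaching it, limit read from the data, passing the limit was not always enough; inconclusive = only one of those two conditions met; inactive = neither condition met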
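Material: N-terminal GST-fused human GASC-1 (KDM4C) fragment, residues 2-372. Input: 10 nM enzyme. Incubation: enzyme reaction 30 min, then detection 60 min, both room temperature. Doses: one test concentration per compound. Read-out basis: inhibition from TR-FRET ratio decrease. Detection: LANCE TR-FRET, excitation 340 nm, emissions 618 and 671 nm.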
T cruzi growth-1 – inhibitors of T. cruzi proliferation; T. cruzi beta-gal in NIH3T3, GalScreen luminescence, 90 h; inhibition, % at 8.34 µM; 77,000 tested, 5.9% active;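 active = mean inhibition above about 93%, with at least 55% of replicates each passing it, limit read from the data, passing the limit was not always enough; inconclusive = only one of those two conditions holds; inactive = neither condition holds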
IDH1 R132H inh – IDH1 R132H (human) inhibition. O75874. IDH1 R132H reductase, diaphorase/resazurin fluorescence, 60 min. inhibition, % at 10 µM. 70,000 tested, 0.18% active. AID 624101; in the data active = inhibition above about 34%; inconclusive = no clear call, values can overlap the other calls; inactive = below about 11%
Target sequence (O75874 whole entry R132H): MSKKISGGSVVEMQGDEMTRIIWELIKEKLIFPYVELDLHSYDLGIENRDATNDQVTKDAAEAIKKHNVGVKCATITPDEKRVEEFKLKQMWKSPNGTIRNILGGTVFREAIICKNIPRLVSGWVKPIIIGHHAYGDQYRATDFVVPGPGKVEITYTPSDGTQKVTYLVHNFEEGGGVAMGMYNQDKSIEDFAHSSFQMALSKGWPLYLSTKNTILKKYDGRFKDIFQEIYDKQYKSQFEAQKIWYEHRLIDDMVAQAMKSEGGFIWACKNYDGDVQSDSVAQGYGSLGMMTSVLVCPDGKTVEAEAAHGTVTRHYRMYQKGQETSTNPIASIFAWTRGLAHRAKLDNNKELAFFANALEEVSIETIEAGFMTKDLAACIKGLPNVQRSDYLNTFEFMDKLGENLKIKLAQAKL
T cruzi growth-2 – Trypanosoma cruzi proliferation inhibition; shares compounds with T cruzi growth-1; T. cruzi beta-gal in NIH3T3, GalScreen luminescence, 90 h; inhibition, % at 8.35 µM; 5,600 tested, 72% active;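 active = mean replicate inhibition above about 95% and at least 55% of replicates individually reaching it, limit read from the data; inconclusive = only one of the two criteria is met; inactive = neither criterion is met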
T cruzi growth-3 – blocks T. cruzi growth in NIH3T3 host cells; shares compounds with T cruzi growth-1; AID 651740; T. cruzi beta-gal in NIH3T3, GalScreen luminescence, 90 h; 5,600 tested, 21% active; inhibition, % at 2.09 µM;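 active = mean inhibition above about 95%, with at least 55% of replicates also reaching it, limit read from the data; inconclusive = meets just one of the two conditions; inactive = meets neither condition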
3T3 cytotox – NIH/3T3 (mouse) viability loss; 5,600 tested, 14% active; NIH/3T3 viability, CellTiter-Glo ATP luminescence, 90 h; cytotoxicity (signal decrease), % at 8.35 µM; AID 651742; shares compounds with T cruzi growth-1;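 active = mean signal decrease across replicates above about 35% based on untreated-well scatter, with enough replicates individually passing, limit read from the data; inconclusive = no rule stated though some were filed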
3T3 cytotox 2 – cytotoxicity in mouse NIH/3T3 fibroblasts; inhibition, % at 24.9 µM; NIH/3T3 viability, CellTiter-Glo ATP luminescence, 90 h; 5,600 tested, 56% active; shares compounds with T cruzi growth-1;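 active = mean loss of cell viability signal at or above a set limit, and enough replicates individually reaching it; inconclusive = meets only the mean limit or only the replicate share; inactive = meets neither condition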
Hits are given with their value; n = inactive; u = inconclusive; x = no result shown.

SMILES | KDM4C inh | T cruzi growth-1 | IDH1 R132H inh | T cruzi growth-2 | T cruzi growth-3 | 3T3 cytotox | 3T3 cytotox 2
C[C@@H]1CN([C@@H](C)CO)S(=O)(=O)c2ccc(-c3ccncc3)cc2O[C@@H]1CN(C)Cc1ccccn1 | n | n | n | x | x | x | x
C[C@@H]1CN([C@@H](C)CO)C(=O)c2cc(NS(=O)(=O)c3ccc(F)cc3)ccc2O[C@@H](C)CCCCO[C@@H]1CN(C)S(=O)(=O)c1cccs1 | n | 97 | n | 108 | n | n | n
C[C@H](CO)N1C[C@H](C)[C@H](CN(C)C(=O)Nc2cccc3ccccc23)Oc2ncc(-c3cccc(C(F)(F)F)c3)cc2C1=O | n | 107 | n | 100 | n | 44 | 104
C/C=C/c1ccc2c(c1)O[C@@H](CN(C)Cc1cncnc1)[C@@H](C)CN([C@@H](C)CO)S2(=O)=O | n | x | n | x | x | x | x
COC(=O)c1ccccc1NC(=O)c1nc2ncccn2n1 | x | x | n | x | x | x | x
COCC#Cc1ccc2c(c1)O[C@@H](CN(C)Cc1ccccc1F)[C@H](C)CN([C@@H](C)CO)S2(=O)=O | n | n | n | x | x | x | x
CO[C@H](CN(C)C(=O)Nc1ccc(C(F)(F)F)cc1)[C@H](C)CN(Cc1ccccc1Cl)[C@H](C)CO | n | 105.1 | n | 110.3 | n | 46.1 | 104.5
O=S(=O)(NC[C@@H]1N[C@@H](CO)[C@@H]1c1ccccc1)c1ccccc1 | n | n | x | x | x | x | x
Cc1cc(C)c(NS(=O)(=O)c2ccc(NC(=O)c3nc4nc(C)cc(C(F)F)n4n3)cc2)c(C)c1 | x | x | n | x | x | x | x
C[C@@H]1CN([C@H](C)CO)C(=O)CCCn2nncc2CO[C@@H]1CN(C)Cc1ccc2cccnc2c1 | n | n | x | x | x | x | x
C=CC(C)(CC/C=C(\C)C(=O)O)O[C@@H]1O[C@H](C)[C@@H](O)[C@H](O)[C@H]1O (stereo partly specified) | x | x | n | x | x | x | x
COc1ccc(-c2nnc(SCc3ccc(OC)c([N+](=O)[O-])c3)n2-c2ccccc2)cc1 | x | x | n | x | x | x | x
Cc1cc(C(=O)Nc2ccc3c(c2)C(=O)N(C)[C@@H]2CC[C@H](CC(=O)NCc4ccc(-c5ccccc5)cc4)O[C@H]2CO3)no1 | x | n | x | x | x | x | x
CN1c2ccc(-c3cccc(F)c3)cc2[C@H]2[C@H](CCN2C(=O)C2CC2)[C@H]1CO | n | n | x | x | x | x | x
COC(=O)CSc1nnc2c3c4c(sc3nc(-c3ccccc3Cl)n12)CCCC4 | x | x | n | x | x | x | x
C[C@H](CO)N1C[C@H](C)[C@H](CN(C)Cc2ccccc2)OCCCC[C@H](C)Oc2ccc(NS(=O)(=O)c3ccc(Cl)cc3)cc2C1=O | n | 107 | x | u | u | u | 104
C[C@H]1CCCCO[C@H](CN(C)C(=O)Cc2ccccc2)[C@@H](C)CN([C@@H](C)CO)C(=O)c2cc(NC(=O)Nc3ccc4c(c3)OCO4)ccc2O1 | n | 114.7 | n | 111.6 | n | n | n
COc1cc(C[C@H]2C(=O)OC[C@@H]2Cc2ccc(O[C@@H]3O[C@H](CO)[C@@H](O)[C@H](O)[C@H]3O)c(OC)c2)ccc1O | x | x | n | x | x | x | x
C/C=C/c1ccc([C@H]2[C@@H](CO)N3CCCCN(S(=O)(=O)c4cccc(C)c4)C[C@H]23)cc1 | n | 102 | x | 101 | n | n | 104
C[C@@H]1CN([C@@H](C)CO)C(=O)c2cc(NC(=O)Nc3ccccc3)ccc2O[C@@H](C)CCCCO[C@H]1CN(C)C(=O)Cc1ccccc1 | n | n | n | x | x | x | x
COc1ccccc1C#Cc1ccc2c(c1)O[C@@H](CN(C)Cc1cccnc1)[C@H](C)CN([C@H](C)CO)S2(=O)=O | x | x | n | x | x | x | x
Cc1ccc(S(=O)(=O)Nc2ccc3c(c2)C(=O)N([C@@H](C)CO)C[C@H](C)[C@@H](CN(C)Cc2ccc(-c4ccccc4)cc2)O3)cc1 | n | u | n | 103 | n | n | 87
C[C@@H]1CCCCO[C@@H](CN(C)CC2CCCCC2)[C@H](C)CN([C@@H](C)CO)C(=O)c2cc(NC(=O)Nc3ccccc3)ccc2O1 | n | 105 | n | 101 | n | n | 104
COc1ccccc1S(=O)(=O)N(C)C[C@@H]1Oc2cc(/C=C/c3ccccc3)ccc2S(=O)(=O)N([C@H](C)CO)C[C@@H]1C | n | 128 | n | 100 | 103 | n | 29
C/C=C/c1ccc([C@@H]2[C@H](CO)N3CCCCN(S(=O)(=O)c4cccc(C)c4)C[C@@H]23)cc1 | n | n | x | x | x | x | x
SMILES | KDM4C inh | T cruzi growth-1 | IDH1 R132H inh | T cruzi growth-2 | T cruzi growth-3 | 3T3 cytotox | 3T3 cytotox 2
O=C(COc1ccc([N+](=O)[O-])cc1)Nc1ccccc1-c1nc2ccccc2s1 | x | x | n | x | x | x | x
COc1ccc(NC(=O)Nc2ccc3c(c2)C(=O)N([C@H](C)CO)C[C@H](C)[C@H](CN(C)Cc2ccc(Cl)c(Cl)c2)OCCCC[C@@H](C)O3)cc1 | n | 121 | x | 104 | 107 | n | n
CC(CN1CCCCC1)NC(=O)c1cc(-c2ccccn2)nc2ccc(Br)cc12 (stereo unspecified) | x | x | n | x | x | x | x
CCc1cc2c(SCC(=O)N3CCc4ccccc43)ncnc2s1 | x | x | n | x | x | x | x
C[C@H](CO)N1C[C@H](C)[C@H](CN(C)C(=O)Nc2cccc3ccccc23)OCCCC[C@H](C)Oc2ccc(NC(=O)Nc3ccccc3)cc2C1=O | n | n | x | x | x | x | x
COc1cccc2cc(C(=O)C3C(=O)C(=O)N(c4nc(C)c(C)s4)C3c3ccco3)oc12 (stereo unspecified) | x | x | n | x | x | x | x
CN1C(=O)c2cc(NC(=O)Cc3cccs3)ccc2OC[C@H]2O[C@@H](CC(=O)N[C@H]3CCN(Cc4ccccc4)C3)CC[C@H]21 | n | n | x | x | x | x | x
N#Cc1cccc(-c2ccc3c(c2)[C@@H]2[C@@H](CCN2C(=O)c2ccncc2)[C@@H](CO)N3)c1 | n | 103 | x | 97 | n | n | n
COc1cc(C(=O)N(Cc2ccco2)c2ccc(O)cc2)cc(OC)c1OC | x | x | n | x | x | x | x
N#CCCN(CCC#N)C(=O)c1ccco1 | x | x | n | x | x | x | x
C[C@H](CO)N1C[C@H](C)[C@H](CN(C)S(=O)(=O)c2ccc(Cl)cc2)OCCCC[C@H](C)Oc2ccc(NC(=O)Nc3cccc4ccccc34)cc2C1=O | n | 98.0 | x | 111.4 | 102.5 | n | u
C[C@@H]1CCCCO[C@@H](CN(C)S(=O)(=O)c2ccccc2)[C@H](C)CN([C@H](C)CO)C(=O)c2cc(NC(=O)Nc3ccc(C(F)(F)F)cc3)ccc2O1 | n | n | n | x | x | x | x
N#C[C@@H]1[C@@H](c2ccc(C#CC3CCCC3)cc2)[C@H](CO)N1S(=O)(=O)c1ccccc1 | n | 97.4 | x | 95.2 | 106.9 | n | 104.5
